17 compounds from ChEMBL document CHEMBL4387704, “Design, synthesis and biological evaluation of novel isoindolinone derivatives as potent histone deacetylase inhibitors” (Eur J Med Chem, 2019) can be followed below.

The source made the active and inactive calls. The calls are words filed in the database; no cut-off is given here.

For series [1], the target named is Histone deacetylase 1 (Homo sapiens, UniProt Q13547). Nature of the series: Inhibition of HDAC1 (unknown origin) using Fluor de Lys substrate by fluorescence assay relative to control.
Sequence of Histone deacetylase 1 (Q13547 whole entry): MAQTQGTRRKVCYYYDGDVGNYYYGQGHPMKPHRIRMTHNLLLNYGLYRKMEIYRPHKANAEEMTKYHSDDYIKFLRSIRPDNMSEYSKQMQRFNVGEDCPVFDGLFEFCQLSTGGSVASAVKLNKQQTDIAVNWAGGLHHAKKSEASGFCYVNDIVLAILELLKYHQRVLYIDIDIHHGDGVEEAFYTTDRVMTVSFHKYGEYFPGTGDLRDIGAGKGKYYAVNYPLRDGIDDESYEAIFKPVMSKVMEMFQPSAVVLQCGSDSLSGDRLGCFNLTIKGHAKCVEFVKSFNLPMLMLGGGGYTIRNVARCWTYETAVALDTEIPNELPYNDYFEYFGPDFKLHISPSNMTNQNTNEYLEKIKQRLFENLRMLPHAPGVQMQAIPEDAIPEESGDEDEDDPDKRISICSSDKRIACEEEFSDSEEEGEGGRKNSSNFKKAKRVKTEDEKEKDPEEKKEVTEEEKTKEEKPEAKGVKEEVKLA
The test system of series [2] is K562. Nature of the series: Antiproliferative activity against human K562 assessed as reduction in cell viability measured after 72 hrs using alamar blue based fluorescence method. To be noted: K562, 72 h. Format: functional. The method, boiled down:
(§1)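 Leukemia lines grown in IMDM with penicillin/streptomycin, HL-60 with 20% FBS and K562 with 10% FBS, at 37 °C, 5% CO2. Cells in 96-well plates exposed to drug for 72 h. Alamar blue (1 mM solution) added for 5–6 h, fluorescence read at 530/590 nm.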

In series [3] the test system is MCF7. Nature of the series: Antiproliferative activity against human MCF7 assessed as reduction in cell viability measured after 72 hrs using alamar blue based fluorescence method. To be noted: MCF7, 72 h. The class given is functional. The method, boiled down:
(§2)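 HCT116 and MCF-7 grown in McCoy's 5A with 10% FBS and penicillin/streptomycin at 37 °C, 5% CO2. Cells plated in 96-well format and exposed to drug for 72 h. Alamar blue (1 mM solution) added, incubated 5–6 h, fluorescence read at 530/590 nm.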

Series [4] has as its system HL-60. Nature of the series: Antiproliferative activity against human HL60 assessed as reduction in cell viability measured after 72 hrs using alamar blue based fluorescence method. The class given is functional. To be noted: HL-60, 72 h. A digest of the protocol:
as §1

The test system of series [5] is HCT-116. Nature of the series: Antiproliferative activity against human HCT116 assessed as reduction in cell viability measured after 72 hrs using alamar blue based fluorescence method. The class given is functional. To be noted: HCT-116, 72 h. The method, boiled down: as §2
Series [6] deals with Polyamine deacetylase HDAC10 (Homo sapiens, UniProt Q969S8). Nature of the series: Inhibition of HDAC10 (unknown origin) using Fluor de Lys substrate by fluorescence assay relative to control. The method, boiled down:
(§3)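 Recombinant HDAC isoform assays run by a contract lab. Compounds in DMSO, 10-dose IC50 mode, 3-fold serial dilution from 50 μM. Duplicate runs; IC50 from curve fitting.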

Series [7] deals with Protein deacetylase HDAC6 (Homo sapiens) (UniProt Q9UBN7). Nature of the series: Inhibition of HDAC6 (unknown origin) using Fluor de Lys substrate by fluorescence assay relative to control. The method, boiled down: as §3
Sequence of Protein deacetylase HDAC6 (Homo sapiens) (Q9UBN7 whole entry): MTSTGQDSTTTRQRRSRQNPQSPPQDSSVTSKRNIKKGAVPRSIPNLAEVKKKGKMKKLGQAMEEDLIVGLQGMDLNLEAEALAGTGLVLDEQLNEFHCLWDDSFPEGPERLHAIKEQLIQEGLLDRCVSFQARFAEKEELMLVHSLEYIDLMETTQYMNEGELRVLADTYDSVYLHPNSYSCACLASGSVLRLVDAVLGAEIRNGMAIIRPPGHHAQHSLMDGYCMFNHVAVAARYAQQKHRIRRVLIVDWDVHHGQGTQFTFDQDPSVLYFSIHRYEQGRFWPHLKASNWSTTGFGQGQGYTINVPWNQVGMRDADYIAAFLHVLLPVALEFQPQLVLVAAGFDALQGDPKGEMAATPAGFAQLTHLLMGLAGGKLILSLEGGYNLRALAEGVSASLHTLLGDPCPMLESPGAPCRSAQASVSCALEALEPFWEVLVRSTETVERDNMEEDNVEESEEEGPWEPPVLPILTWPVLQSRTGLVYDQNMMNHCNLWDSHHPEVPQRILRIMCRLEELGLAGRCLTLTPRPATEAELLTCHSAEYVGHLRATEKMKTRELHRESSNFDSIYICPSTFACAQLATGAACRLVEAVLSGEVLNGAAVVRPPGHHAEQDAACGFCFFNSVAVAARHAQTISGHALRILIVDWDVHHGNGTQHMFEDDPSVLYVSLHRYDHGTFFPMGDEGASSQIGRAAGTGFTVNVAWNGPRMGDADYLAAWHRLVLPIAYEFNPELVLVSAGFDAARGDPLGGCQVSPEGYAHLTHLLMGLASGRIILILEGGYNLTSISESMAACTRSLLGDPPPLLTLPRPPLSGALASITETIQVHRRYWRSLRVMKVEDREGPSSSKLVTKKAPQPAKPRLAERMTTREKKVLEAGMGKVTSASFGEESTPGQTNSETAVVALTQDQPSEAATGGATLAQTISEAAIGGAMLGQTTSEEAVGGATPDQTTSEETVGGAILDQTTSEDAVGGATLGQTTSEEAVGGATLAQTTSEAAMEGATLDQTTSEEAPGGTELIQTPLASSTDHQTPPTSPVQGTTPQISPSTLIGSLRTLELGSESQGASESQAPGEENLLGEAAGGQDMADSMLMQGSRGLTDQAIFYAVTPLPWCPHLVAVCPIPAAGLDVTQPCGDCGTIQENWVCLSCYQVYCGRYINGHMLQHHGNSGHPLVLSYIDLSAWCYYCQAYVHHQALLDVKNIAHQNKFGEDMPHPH
Series [8] in a line: Metabolic stability in human liver microsomes assessed as half life at 1 uM preincubated for 10 mins followed by NADPH addition measured upto 60 mins by LC-MS/MS analysis. The class given is ADME, Microsome. The method, boiled down:
(§4)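 Liver microsomes from male SD rat, dog or human at 0.5 mg/mL in 100 mM potassium phosphate pH 7.4 with 1 μM compound. Prewarmed 37 °C 10 min, started with 1 mM NADPH. Stopped at 0, 5, 10, 20, 40, 60 min with cold methanol containing glibenclamide internal standard; supernatant by LC–MS/MS; T1/2 and CLint derived.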

Series [9] has as its target Histone deacetylase 9 (Homo sapiens) (UniProt Q9UKV0). Nature of the series: Inhibition of HDAC9 (unknown origin) using Fluor de Lys substrate by fluorescence assay relative to control. The method, boiled down: as §3
Series [10] in a line: Metabolic stability in dog liver microsomes assessed as internal clearance at 1 uM preincubated for 10 mins followed by NADPH addition measured upto 60 mins by LC-MS/MS analysis. Format: ADME, Canis lupus familiaris, Microsome. To be noted: read-out: CLH. The method, boiled down:
as §4

Series [11] in a line: Metabolic stability in human liver microsomes assessed as internal clearance at 1 uM preincubated for 10 mins followed by NADPH addition measured upto 60 mins by LC-MS/MS analysis. The class given is ADME, Microsome. To be noted: read-out: CLH. The method, boiled down:
as §4

The nature of series [12]: Metabolic stability in dog liver microsomes assessed as half life at 1 uM preincubated for 10 mins followed by NADPH addition measured upto 60 mins by LC-MS/MS analysis. The class given is ADME, Canis lupus familiaris, Microsome. A digest of the protocol: as §4
Series [13] in a line: Metabolic stability in rat liver microsomes assessed as internal clearance at 1 uM preincubated for 10 mins followed by NADPH addition measured upto 60 mins by LC-MS/MS analysis. Format: ADME, Microsome. To be noted: read-out: CLH. The method, boiled down:
as §4

In series [14] the target is Histone deacetylase 4 (Homo sapiens) (UniProt P56524). Nature of the series: Inhibition of HDAC4 (unknown origin) using Fluor de Lys substrate by fluorescence assay relative to control. The method, boiled down: as §3
Series [15] deals with Histone deacetylase 11 (Homo sapiens, UniProt Q96DB2). Nature of the series: Inhibition of HDAC11 (unknown origin) using Fluor de Lys substrate by fluorescence assay relative to control. A digest of the protocol:
as §3

Series [16] has as its target Histone deacetylase 5 (Homo sapiens) (UniProt Q9UQL6). Nature of the series: Inhibition of HDAC5 (unknown origin) using Fluor de Lys substrate by fluorescence assay relative to control. The method, boiled down:
as §3

Series [17] can be described thus: Metabolic stability in rat liver microsomes assessed as half life at 1 uM preincubated for 10 mins followed by NADPH addition measured upto 60 mins by LC-MS/MS analysis. The class given is ADME, Microsome. A digest of the protocol: as §4
Series [18] has as its target Histone deacetylase 7 (Homo sapiens) (UniProt Q8WUI4). Nature of the series: Inhibition of HDAC7 (unknown origin) using Fluor de Lys substrate by fluorescence assay relative to control. The method, boiled down:
as §3

Sequence of Polyamine deacetylase HDAC10 (Q969S8 whole entry, canonical isoform): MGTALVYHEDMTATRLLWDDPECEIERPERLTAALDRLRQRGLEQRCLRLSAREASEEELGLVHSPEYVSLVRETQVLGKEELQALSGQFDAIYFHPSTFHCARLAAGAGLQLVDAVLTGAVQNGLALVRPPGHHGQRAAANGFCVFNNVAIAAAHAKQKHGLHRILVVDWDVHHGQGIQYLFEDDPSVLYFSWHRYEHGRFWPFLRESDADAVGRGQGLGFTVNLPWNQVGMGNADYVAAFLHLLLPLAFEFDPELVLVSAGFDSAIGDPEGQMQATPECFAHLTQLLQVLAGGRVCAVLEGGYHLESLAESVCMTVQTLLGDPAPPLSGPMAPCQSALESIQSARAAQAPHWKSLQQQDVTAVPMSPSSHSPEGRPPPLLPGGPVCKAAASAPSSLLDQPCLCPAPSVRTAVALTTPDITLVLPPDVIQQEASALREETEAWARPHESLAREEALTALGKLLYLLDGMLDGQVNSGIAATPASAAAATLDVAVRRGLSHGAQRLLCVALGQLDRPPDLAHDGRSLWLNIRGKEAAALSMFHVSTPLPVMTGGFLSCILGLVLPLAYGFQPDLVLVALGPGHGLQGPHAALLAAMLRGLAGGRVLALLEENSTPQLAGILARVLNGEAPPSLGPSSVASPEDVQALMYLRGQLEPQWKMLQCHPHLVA
Sequence of Histone deacetylase 11 (Q96DB2 whole entry): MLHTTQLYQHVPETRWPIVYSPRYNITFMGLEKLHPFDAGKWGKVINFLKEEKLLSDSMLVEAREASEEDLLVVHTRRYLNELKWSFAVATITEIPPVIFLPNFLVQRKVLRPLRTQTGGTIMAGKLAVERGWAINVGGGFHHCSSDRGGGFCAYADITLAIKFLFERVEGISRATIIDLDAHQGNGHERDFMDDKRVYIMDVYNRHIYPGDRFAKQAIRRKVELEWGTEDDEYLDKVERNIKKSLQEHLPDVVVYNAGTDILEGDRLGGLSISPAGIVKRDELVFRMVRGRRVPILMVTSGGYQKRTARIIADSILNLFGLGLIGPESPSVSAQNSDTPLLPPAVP
Sequence of Histone deacetylase 7 (Homo sapiens) (Q8WUI4 whole entry): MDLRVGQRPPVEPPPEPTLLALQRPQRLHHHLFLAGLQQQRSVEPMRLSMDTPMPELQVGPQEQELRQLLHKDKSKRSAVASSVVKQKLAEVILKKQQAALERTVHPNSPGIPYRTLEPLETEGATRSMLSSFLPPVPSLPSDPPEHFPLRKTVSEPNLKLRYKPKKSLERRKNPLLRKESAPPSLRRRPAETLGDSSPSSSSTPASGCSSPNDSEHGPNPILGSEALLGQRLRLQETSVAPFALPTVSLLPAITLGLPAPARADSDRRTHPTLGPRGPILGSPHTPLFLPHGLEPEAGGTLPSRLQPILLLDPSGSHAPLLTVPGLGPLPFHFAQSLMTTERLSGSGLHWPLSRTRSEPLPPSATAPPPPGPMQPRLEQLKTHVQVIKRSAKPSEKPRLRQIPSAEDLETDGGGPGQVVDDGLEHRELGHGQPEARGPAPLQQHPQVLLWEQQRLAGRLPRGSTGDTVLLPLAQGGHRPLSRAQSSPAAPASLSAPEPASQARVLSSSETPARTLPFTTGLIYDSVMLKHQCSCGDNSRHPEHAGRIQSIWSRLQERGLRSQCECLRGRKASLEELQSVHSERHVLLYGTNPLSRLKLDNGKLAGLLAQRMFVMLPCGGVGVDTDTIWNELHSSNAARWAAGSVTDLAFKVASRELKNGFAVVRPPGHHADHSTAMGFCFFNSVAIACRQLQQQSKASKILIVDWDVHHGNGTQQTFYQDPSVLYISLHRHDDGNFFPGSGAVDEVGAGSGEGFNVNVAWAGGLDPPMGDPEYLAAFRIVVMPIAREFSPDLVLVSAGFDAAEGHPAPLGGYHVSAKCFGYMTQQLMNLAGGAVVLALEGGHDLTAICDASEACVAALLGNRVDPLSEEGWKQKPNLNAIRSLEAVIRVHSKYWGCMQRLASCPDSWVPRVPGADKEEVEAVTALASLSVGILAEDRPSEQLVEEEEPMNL
Sequence of Histone deacetylase 9 (Homo sapiens) (Q9UKV0 whole entry): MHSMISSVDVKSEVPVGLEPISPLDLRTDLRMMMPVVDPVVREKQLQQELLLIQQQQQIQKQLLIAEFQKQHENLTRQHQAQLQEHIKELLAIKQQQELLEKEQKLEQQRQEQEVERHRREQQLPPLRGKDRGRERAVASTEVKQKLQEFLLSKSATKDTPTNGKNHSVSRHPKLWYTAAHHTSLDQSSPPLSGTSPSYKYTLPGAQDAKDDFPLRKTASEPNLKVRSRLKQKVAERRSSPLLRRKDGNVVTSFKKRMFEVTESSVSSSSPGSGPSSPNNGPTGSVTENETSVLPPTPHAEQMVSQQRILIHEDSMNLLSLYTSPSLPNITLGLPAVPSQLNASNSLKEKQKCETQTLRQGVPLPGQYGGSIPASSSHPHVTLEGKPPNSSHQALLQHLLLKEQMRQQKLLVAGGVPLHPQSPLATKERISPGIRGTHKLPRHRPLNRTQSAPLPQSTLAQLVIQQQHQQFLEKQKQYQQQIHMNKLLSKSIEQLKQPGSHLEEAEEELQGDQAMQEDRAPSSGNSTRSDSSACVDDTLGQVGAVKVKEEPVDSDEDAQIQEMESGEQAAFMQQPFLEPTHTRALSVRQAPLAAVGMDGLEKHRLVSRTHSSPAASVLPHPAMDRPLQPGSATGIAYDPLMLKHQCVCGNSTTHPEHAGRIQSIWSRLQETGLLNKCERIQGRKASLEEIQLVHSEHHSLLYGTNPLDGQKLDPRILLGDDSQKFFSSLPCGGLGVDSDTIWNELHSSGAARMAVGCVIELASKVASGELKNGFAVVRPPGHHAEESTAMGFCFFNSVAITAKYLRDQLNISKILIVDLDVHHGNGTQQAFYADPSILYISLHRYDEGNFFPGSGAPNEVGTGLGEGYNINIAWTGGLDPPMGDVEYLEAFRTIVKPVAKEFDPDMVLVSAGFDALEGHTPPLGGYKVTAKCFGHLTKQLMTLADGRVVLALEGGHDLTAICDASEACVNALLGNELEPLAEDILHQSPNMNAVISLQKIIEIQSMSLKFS

As to `Nc1cc(F)ccc1NC(=O)CCCCCNC(=O)/C=C1\NC(=O)c2ccccc21`, the IC50 in [1] (read-out: IC50) was found to be 6.42 µM.
Regarding `COc1ccc2c(c1)/C(=C/C(=O)NCc1ccc(C(=O)Nc3ccc(F)cc3N)cc1)NC2=O`, the IC50 in series [1] (read-out: IC50) stood at 0.0968 µM.
As for `Nc1cc(Cl)ccc1NC(=O)c1ccc(CNC(=O)/C=C2\NC(=O)c3ccccc32)cc1`, in series [1] (read-out: IC50), the IC50 turned out to be 0.466 µM.
As to `Nc1ccccc1NC(=O)c1ccc(CNC(=O)/C=C2\NC(=O)c3ccccc32)cc1`, the IC50 in [2] is 0.286 µM; in [3], 20.1 µM; in series [1] (read-out: IC50), 0.0656 µM; in series [4], 0.45 µM; in [5], 0.483 µM.
Regarding `Nc1cc(F)ccc1NC(=O)c1ccc(CNC(=O)/C=C2\NC(=O)c3cc(Cl)c(Cl)cc32)cc1`, the IC50 in series [1] (read-out: IC50) was determined as 0.489 µM.
Regarding `Nc1ccccc1NC(=O)CCCCCCNC(=O)/C=C1\NC(=O)c2ccccc21`, the concentration for half-maximal inhibition (IC50) in [1] (read-out: IC50) worked out at 0.32 µM.
Take `Nc1cc(F)ccc1NC(=O)CCCCCCNC(=O)/C=C1\NC(=O)c2ccccc21`: the IC50 in [1] (read-out: IC50) amounted to 1.6 µM.
For `Nc1ccccc1NC(=O)c1ccc(CNC(=O)/C=C2\NC(=O)c3ncccc32)cc1`, the concentration for half-maximal inhibition (IC50) in series [1] (read-out: IC50) was 0.758 µM.
In the case of `Nc1cc(F)ccc1NC(=O)c1ccc(CNC(=O)/C=C2\NC(=O)c3ccc(C(F)(F)F)cc32)cc1`, the IC50 in [1] (read-out: IC50) was determined as 0.491 µM.
Still for that read-out and setting: as for `O=C(/C=C1\NC(=O)c2ccccc21)NCCCCCC(=O)NO`, the figure is 0.0579 µM; as for `Nc1cc(F)ccc1NC(=O)c1ccc(CNC(=O)/C=C2\NC(=O)c3ccc(F)cc32)cc1`, 0.167 µM; as for `Cc1ccc(NC(=O)c2ccc(CNC(=O)/C=C3\NC(=O)c4ccccc43)cc2)c(N)c1`, 5.72 µM.
For the compound `Nc1ccc(F)cc1NC(=O)c1ccc(CNC(=O)/C=C2\NC(=O)c3ccccc32)cc1`, the IC50 in series [1] (read-out: IC50) was 0.0703 µM.
As to `Nc1cc(F)ccc1NC(=O)c1ccc(CNC(=O)/C=C2\NC(=O)c3ncccc32)cc1`, the IC50 in series [1] (read-out: IC50) was determined as 8.36 µM.
With `Nc1ccccc1NC(=O)CCCCCNC(=O)/C=C1\NC(=O)c2ccccc21`, the IC50 in series [1] (read-out: IC50) is 0.872 µM.
`Nc1cc(F)ccc1NC(=O)c1ccc(CNC(=O)/C=C/c2cccnc2)cc1` [TUCIDINOSTAT]: the IC50 in [2] worked out at 0.747 µM; in series [3] it was 29.1 µM; in series [6] it was 0.235 µM; in series [4], 1.97 µM; in series [15], 0.76 µM; in [5], 1.09 µM. The inhibition result in series [7], in [9], in [14], in [16] and in series [18] was “inactive” throughout. Further, the half-life at 1 µM in series [8] amounted to 4.6 h; in [12], 5.03 h; in [17] it was 3.17 h. The microsomal CLint at 1 µM in series [10] was found to be 5.76 µL/min/mg; in series [11], 4.98 µL/min/mg; in [13], 10.3 µL/min/mg.
`Nc1cc(F)ccc1NC(=O)c1ccc(CNC(=O)/C=C2\NC(=O)c3cccnc32)cc1`: the IC50 result in series [1] is recorded as “Not Active”.
